# Experimental data from ChEMBL document CHEMBL1221386, “Synthesis and pharmacological evaluation of 3-aryl-3-azolylpropan-1-amines as selective triple serotonin/norepinephrine/dopamine reuptake inhibitors” (Bioorg Med Chem Lett, 2010).
# How the values were obtained:
# [1] = Half life in human liver microsomes; assay type: ADME, Microsome
# Method in brief: (§1)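 Metabolic stability in human or rat liver microsomes. Half-lives measurable up to 60 min.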
# [2] = molecular target: Sodium-dependent dopamine transporter (Homo sapiens, UniProt Q01959); assay: Inhibition of dopamine reuptake at human dopamine transporter expressed in CHO cells at 100 nM
# [3] = Volume of distribution at steady state in rat at 10 mg/kg, iv; assay type: ADME, organism-based; set-up: dose 10 mg/kg, route intravenous; settings: in vivo, read-out: Vdss
# Mus musculus [4] = assay: Anxiolytic activity in mouse assessed as inhibition of marble buried at 30 mg/kg, ip by marble burying test; assay type: functional; settings: route intraperitoneal
# [5] = AUC (0 to infinity) in rat at 10 mg/kg, iv; assay type: ADME, organism-based; set-up: time infinity, dose 10 mg/kg, route intravenous; settings: plasma
# [6] = molecular target: Sodium-dependent serotonin transporter (Rattus norvegicus) (UniProt P31652); assay: Displacement of [3H]paroxetine from SERT in rat cerebral cortex at 100 nM
# [7] = molecular target: Muscarinic acetylcholine receptor M3 (Homo sapiens) (UniProt P20309); assay: Inhibition of muscarinic M3 receptor at 10 uM
# [8] = Half life in rat at 10 mg/kg, po; assay type: ADME, organism-based; set-up: dose 10 mg/kg, route oral; settings: in vivo
# Mus musculus [9] = assay: Antidepressant activity in po dosed mouse assessed as reduction of mobility time by forced swimming test; assay type: functional
# Method in brief: (§2)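 Mouse forced swimming test with oral dosing. Read-out is immobility time, expressed as % reduction of immobility. Minimal effective dose is the lowest dose with p <0.05. ED50 is given with 95% confidence limits. Doses are in mg/kg.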
# Cytochrome P450 1A2 = molecular target: T1, Cytochrome P450 1A2 (Homo sapiens, UniProt P05177); assay: Inhibition of CYP1A2; assay type: ADME
# T1 sequence (P05177 whole entry): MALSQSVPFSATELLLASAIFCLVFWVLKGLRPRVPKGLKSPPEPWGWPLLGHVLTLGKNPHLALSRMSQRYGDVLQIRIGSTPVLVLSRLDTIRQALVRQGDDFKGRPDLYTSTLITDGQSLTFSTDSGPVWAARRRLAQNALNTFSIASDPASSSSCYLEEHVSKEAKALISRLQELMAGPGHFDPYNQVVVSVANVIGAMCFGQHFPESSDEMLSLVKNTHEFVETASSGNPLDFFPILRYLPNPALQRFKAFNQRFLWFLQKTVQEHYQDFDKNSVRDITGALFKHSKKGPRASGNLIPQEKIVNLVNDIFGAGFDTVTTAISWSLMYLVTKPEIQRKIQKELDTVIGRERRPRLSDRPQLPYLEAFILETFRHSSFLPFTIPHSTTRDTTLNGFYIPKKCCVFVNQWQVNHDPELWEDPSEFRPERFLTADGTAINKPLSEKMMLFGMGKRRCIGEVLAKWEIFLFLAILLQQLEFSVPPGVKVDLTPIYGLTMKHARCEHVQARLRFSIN
# [10] = Oral bioavailability in rat at 10 mg/kg; assay type: ADME, organism-based; settings: in vivo
# [11] = AUC (0 to infinity) in rat at 10 mg/kg, po; assay type: ADME, organism-based; set-up: dose 10 mg/kg, route oral, time infinity; settings: plasma
# [12] = AUC in rat at 10 mg/kg, po; assay type: ADME, organism-based; set-up: dose 10 mg/kg, route oral; settings: plasma
# [13] = Half life in rat liver microsomes; assay type: ADME, Microsome; method in brief: as §1
# Cytochrome P450 2C9 = Cytochrome P450 2C9 (Homo sapiens, UniProt P11712); assay: Inhibition of CYP2C9; assay type: ADME
# Mus musculus [14] = assay: Antidepressant activity in mouse assessed as change in locomotion at 90 mg/kg, po; assay type: functional
# [15] = molecular target: T2, Muscarinic acetylcholine receptor M1 (Homo sapiens) (UniProt P11229); assay: Inhibition of muscarinic M1 receptor at 10 uM
# T2 sequence (whole entry): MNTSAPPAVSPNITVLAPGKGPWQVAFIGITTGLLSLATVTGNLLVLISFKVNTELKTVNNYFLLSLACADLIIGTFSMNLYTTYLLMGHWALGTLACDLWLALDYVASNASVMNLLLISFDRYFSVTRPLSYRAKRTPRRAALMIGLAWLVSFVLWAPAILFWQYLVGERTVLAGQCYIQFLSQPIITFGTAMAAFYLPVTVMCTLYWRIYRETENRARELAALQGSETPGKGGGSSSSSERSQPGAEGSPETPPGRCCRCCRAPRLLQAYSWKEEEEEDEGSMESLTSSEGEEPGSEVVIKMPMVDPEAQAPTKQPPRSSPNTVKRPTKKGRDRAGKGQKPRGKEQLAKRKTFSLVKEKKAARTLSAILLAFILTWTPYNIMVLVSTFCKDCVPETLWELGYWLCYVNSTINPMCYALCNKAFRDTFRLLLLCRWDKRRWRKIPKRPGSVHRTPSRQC
# Cytochrome P450 3A4 = Cytochrome P450 3A4 (Homo sapiens, UniProt P08684); assay: Inhibition of CYP3A4; assay type: ADME
# [16] = Clearance in rat at 10 mg/kg, iv; assay type: ADME, organism-based; set-up: dose 10 mg/kg, route intravenous; settings: in vivo
# Mus musculus [17] = assay: Antidepressant activity in mouse assessed as reduction of mobility time at 3 mg/kg, po by tail suspension test; assay type: functional; set-up: scale not given: the % may be the effect or the level left
# Method in brief: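 Mouse tail suspension test run as an oral dose–response. Read-out is percent reduction of immobility time; minimal effective dose taken at p<0.05.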
# Mus musculus [18] = assay: Antidepressant activity in mouse assessed as reduction of mobility time by forced swimming test at 10 mg/kg, po; assay type: functional; set-up: scale not given: the % may be the effect or the level left; method in brief: as §2
# [19] = Inhibition of alpha1 adrenergic receptor at 10 uM
# [20] = molecular target: Histamine H1 receptor (Homo sapiens) (UniProt P35367); assay: Inhibition of histamine H1 receptor at 10 uM
# Mus musculus [21] = assay: Antidepressant activity in mouse assessed as change in locomotion at 30 mg/kg, po; assay type: functional
# [22] = Half life in rat at 10 mg/kg, iv; assay type: ADME, organism-based; set-up: dose 10 mg/kg, route intravenous; settings: in vivo
# [23] = Cmax in rat at 10 mg/kg, po; assay type: ADME, organism-based; set-up: dose 10 mg/kg, route oral; settings: in vivo
# Mus musculus [24] = assay: Potentiation of […]-induced serotonin syndrome like behavior in mouse at 30 mg/kg, po; assay type: functional
# Method in brief: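 Mice, oral dosing. For serotonin potentiation, 5-hydroxytryptophan (5-HTP, serotonin precursor) is given to induce serotonin syndrome-like head twitch/stereotypy counts. Response is expressed as % potentiation relative to control group (0%). Minimal effective dose is the lowest dose reaching p <0.05. Doses are in mg/kg.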
# Cytochrome P450 2D6 = Cytochrome P450 2D6 (Homo sapiens, UniProt P10635); assay: Inhibition of CYP2D6; assay type: ADME
# [25] = molecular target: Sodium-dependent noradrenaline transporter (Homo sapiens, UniProt P23975); assay: Inhibition of norepinephrine reuptake at human NET expressed in MDCK cells; assay type: cell-based
# Mus musculus [26] = assay: Antidepressant activity in po dosed mouse assessed as reduction of mobility time by tail suspension test; assay type: functional; settings: read-out: MED
# Method in brief: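 Mouse tail suspension test with oral dose–response. Read-out is immobility time, reported as % reduction of immobility. Minimal effective dose is the lowest dose giving p <0.05. Doses are in mg/kg.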
# [27] = molecular target: T3, Sodium-dependent serotonin transporter (Homo sapiens, UniProt P31645); assay: Inhibition of serotonin reuptake at human SERT expressed in HEK293 cells; assay type: cell-based
# [28] = molecular target: T3, Sodium-dependent serotonin transporter; assay: Inhibition of serotonin reuptake at human SERT expressed in HEK293 cells at 100 nM
# Cytochrome P450 3A4, sequence (P08684 whole entry): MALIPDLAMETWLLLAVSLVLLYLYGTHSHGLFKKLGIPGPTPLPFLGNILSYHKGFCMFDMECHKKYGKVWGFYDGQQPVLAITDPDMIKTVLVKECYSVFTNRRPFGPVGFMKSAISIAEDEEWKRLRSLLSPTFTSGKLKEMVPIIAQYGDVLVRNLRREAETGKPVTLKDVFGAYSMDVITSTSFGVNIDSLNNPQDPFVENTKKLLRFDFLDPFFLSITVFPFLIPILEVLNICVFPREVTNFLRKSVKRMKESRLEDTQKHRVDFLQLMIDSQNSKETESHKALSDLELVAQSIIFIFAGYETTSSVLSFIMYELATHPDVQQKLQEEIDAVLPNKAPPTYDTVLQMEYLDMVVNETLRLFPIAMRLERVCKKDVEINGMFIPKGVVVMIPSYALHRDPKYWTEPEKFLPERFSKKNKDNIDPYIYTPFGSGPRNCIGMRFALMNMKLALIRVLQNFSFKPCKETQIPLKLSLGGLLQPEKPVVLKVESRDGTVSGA
# Cytochrome P450 2D6, sequence (P10635 whole entry): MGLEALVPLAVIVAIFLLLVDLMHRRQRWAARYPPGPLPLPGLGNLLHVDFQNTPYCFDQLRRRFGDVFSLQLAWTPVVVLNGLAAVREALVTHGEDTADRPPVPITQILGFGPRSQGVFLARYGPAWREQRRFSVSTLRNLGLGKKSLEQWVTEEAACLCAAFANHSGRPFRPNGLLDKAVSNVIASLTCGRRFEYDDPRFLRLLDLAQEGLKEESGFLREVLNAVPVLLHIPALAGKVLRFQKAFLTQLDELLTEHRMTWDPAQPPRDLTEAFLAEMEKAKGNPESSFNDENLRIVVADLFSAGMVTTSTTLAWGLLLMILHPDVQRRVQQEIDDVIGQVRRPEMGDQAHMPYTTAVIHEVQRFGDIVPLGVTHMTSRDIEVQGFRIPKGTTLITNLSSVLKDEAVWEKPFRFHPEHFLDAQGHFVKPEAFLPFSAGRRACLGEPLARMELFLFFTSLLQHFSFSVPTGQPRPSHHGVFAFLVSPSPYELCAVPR
# Sodium-dependent noradrenaline transporter, sequence (P23975 whole entry): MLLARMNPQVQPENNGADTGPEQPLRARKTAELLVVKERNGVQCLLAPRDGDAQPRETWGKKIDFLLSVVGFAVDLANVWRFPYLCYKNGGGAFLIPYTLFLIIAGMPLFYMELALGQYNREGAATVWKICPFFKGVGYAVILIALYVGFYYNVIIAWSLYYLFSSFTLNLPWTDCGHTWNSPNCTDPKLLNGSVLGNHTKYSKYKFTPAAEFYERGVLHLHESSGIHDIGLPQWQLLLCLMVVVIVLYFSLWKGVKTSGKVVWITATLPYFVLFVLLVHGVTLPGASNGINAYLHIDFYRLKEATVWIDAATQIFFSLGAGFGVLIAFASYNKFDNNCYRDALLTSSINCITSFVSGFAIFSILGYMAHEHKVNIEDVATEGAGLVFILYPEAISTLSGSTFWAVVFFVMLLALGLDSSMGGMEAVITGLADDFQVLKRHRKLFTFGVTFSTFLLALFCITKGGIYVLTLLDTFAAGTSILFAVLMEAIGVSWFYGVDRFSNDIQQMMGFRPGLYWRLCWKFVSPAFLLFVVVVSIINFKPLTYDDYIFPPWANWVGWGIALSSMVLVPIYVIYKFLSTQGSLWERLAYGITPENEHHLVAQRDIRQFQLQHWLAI
# Muscarinic acetylcholine receptor M3 (Homo sapiens), sequence (P20309 whole entry, looked up): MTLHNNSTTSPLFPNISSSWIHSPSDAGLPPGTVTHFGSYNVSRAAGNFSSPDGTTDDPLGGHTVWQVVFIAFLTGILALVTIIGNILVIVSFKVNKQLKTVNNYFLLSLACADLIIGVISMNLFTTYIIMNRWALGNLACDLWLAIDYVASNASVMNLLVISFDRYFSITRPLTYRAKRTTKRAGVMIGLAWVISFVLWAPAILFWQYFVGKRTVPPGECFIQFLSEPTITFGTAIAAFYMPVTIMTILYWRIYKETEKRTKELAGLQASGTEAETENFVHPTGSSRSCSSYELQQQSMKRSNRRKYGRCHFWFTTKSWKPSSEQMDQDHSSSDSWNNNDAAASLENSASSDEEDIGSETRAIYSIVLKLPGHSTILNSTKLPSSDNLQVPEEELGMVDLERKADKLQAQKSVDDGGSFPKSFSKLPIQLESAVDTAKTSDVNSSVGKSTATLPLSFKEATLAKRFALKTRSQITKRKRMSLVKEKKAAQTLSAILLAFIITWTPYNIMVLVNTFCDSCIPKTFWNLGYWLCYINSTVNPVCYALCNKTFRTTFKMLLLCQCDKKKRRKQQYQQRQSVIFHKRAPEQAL
# Histamine H1 receptor (Homo sapiens), sequence (P35367 whole entry): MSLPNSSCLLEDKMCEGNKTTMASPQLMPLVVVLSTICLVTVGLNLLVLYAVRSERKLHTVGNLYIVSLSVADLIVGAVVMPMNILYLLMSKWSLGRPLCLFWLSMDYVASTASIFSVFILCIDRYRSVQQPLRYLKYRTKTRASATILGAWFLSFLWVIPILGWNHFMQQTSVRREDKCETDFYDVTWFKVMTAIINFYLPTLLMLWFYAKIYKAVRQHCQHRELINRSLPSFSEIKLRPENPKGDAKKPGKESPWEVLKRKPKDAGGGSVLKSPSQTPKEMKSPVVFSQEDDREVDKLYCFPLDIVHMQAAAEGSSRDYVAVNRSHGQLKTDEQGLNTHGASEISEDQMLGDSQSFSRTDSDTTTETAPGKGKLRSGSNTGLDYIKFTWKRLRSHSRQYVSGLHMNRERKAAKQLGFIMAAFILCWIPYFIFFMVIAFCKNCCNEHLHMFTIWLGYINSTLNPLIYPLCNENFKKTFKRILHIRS
# Sodium-dependent dopamine transporter, sequence (Q01959 whole entry): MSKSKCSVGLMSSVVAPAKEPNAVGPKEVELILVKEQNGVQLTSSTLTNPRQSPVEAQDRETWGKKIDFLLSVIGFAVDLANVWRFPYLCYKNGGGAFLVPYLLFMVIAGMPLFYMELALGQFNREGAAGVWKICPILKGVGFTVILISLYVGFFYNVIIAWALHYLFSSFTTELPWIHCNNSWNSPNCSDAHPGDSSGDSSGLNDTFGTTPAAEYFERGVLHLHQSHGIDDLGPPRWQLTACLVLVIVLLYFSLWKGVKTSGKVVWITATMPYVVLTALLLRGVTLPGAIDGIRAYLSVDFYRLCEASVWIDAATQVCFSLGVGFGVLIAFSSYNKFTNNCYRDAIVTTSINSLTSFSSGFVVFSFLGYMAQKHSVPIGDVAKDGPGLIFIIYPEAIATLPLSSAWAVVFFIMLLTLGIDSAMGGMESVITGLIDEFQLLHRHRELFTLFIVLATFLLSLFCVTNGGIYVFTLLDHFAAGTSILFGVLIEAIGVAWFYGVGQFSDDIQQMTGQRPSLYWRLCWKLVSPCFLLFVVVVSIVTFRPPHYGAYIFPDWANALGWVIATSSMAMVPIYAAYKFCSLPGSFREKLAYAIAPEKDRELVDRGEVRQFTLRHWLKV
# Sodium-dependent serotonin transporter (Rattus norvegicus), sequence (P31652 whole entry): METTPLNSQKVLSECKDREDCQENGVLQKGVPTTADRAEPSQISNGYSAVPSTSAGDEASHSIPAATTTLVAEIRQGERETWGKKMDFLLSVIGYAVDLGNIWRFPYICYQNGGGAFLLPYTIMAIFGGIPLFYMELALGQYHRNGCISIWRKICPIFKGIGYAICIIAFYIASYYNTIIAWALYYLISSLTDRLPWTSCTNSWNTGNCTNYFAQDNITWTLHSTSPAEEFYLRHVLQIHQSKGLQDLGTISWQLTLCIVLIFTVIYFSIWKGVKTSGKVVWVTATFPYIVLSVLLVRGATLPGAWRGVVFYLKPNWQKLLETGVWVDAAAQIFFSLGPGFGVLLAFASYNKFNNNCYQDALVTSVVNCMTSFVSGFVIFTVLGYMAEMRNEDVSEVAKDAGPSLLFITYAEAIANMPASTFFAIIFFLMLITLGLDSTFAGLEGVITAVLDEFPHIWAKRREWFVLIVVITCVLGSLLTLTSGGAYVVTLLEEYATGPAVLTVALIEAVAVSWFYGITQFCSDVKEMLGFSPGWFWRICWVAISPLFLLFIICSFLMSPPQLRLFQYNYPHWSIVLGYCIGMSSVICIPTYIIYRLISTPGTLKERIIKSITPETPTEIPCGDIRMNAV
# Cytochrome P450 2C9, sequence (P11712 whole entry): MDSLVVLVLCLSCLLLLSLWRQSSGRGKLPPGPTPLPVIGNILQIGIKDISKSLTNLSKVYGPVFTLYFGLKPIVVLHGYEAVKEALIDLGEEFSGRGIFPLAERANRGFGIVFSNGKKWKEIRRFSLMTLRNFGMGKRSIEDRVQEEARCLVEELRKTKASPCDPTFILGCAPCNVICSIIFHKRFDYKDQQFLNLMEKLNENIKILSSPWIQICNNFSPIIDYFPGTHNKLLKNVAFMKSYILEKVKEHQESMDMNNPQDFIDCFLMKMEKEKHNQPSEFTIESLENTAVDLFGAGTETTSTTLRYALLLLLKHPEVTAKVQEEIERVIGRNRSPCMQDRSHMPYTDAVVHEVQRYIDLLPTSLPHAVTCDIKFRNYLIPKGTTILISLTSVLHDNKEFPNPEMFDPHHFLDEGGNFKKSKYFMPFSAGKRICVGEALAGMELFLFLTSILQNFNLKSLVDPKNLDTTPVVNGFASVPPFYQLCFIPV
compound,measurement,setting,value
CNCC[C@@H](c1ccc(Cl)c(Cl)c1)n1nnc(C)n1,half-life,[1],> 1 h
same,inhibition,[2],62%
same,Vd,[3],6.8 L/kg
same,inhibition in vivo at 30 mg/kg,Mus musculus [4],94.4%
same,AUC(0-inf),[5],4150 ng·h/mL
same,inhibition,[6],61.2%
same,inhibition,[7],< 20%
same,half-life,[8],5.48 h
same,ED50,Mus musculus [9],22.2 mg/kg
same,minimal effective dose,Mus musculus [9]; read-out: MED,10 mg/kg
same,IC50,Cytochrome P450 1A2,> 10 µM
same,bioavailability,[10],43.2%
same,AUC(0-inf),[11],1790 ng·h/mL
same,AUC,[12],1280 ng·h/mL
same,half-life,[13],0.933 h
same,IC50,Cytochrome P450 2C9,> 10 µM
same,Activity,Mus musculus [14],142%
same,inhibition,[15],< 20%
same,IC50,Cytochrome P450 3A4,> 10 µM
same,clearance,[16],42 mL/min/kg
same,Activity,Mus musculus [17],59.6%
same,Activity,Mus musculus [18],14.9%
same,inhibition,[19],< 20%
same,inhibition,[20],< 20%
same,Activity,Mus musculus [21],92%
same,half-life,[22],3.12 h
same,Cmax,[23],334 ng/mL
same,Activity,Mus musculus [24],158%
same,IC50,Cytochrome P450 2D6,6.9 µM
same,IC50,[25],0.0198 µM
same,minimal effective dose,Mus musculus [26],3 mg/kg
same,IC50,[27],0.143 µM
same,inhibition,[28],43%
